For assay [1], the target named is T1, D(2) dopamine receptor (Rattus norvegicus, UniProt P61169). Briefly: Binding affinity against dopamine (D2) receptor. In a few lines: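 Competition with 0.02 nM [3H]spiperone plus 50 nM ketanserin to mask 5-HT2 sites; chlorpromazine defines nonspecific. 37 °C 15 min, glass-fiber filtration. IC50 from Hill plot linear regression, Ki by Cheng-Prusoff; mean ± SEM.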

The target of assay [2] is T2, D(1A) dopamine receptor (Rattus norvegicus, UniProt P18901). The assay can be described thus: Binding affinity towards dopamine receptor D1 using [3H]SCH-23390 was determined in rat striatal membranes. It is filed as cell membranes, Striatum, Membrane.
The target in assay [3] is Dopamine receptors; D1 & D2 (Rattus norvegicus) (UniProt P18901+P61169). The assay can be described thus: Selectivity for D1 receptor was determined as the ratio of Ki (D2) to that of Ki (D1). It is filed as protein assay. The procedure, abridged: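 D2 used 0.02 nM [3H]spiperone with 50 nM ketanserin; D1 used 0.25 nM [3H]SCH23390. IC50 from Hill plot linear regression, converted to Ki via Cheng-Prusoff.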

Assay [4] has as its target T2, D(1A) dopamine receptor. The assay can be described thus: Binding affinity against dopamine receptor D1.
For assay [5], the target named is T1, D(2) dopamine receptor. Briefly: Binding affinity towards dopamine […] receptor using [3H]spiperone was determined in rat striatal membranes. It is filed as cell membranes, Striatum, Membrane.

The structures appear in SMILES notation. “And” between values parts separate entries of the source, which are not always exact repeats. Equal entries are not always repeated.

T2 sequence (P18901 whole entry): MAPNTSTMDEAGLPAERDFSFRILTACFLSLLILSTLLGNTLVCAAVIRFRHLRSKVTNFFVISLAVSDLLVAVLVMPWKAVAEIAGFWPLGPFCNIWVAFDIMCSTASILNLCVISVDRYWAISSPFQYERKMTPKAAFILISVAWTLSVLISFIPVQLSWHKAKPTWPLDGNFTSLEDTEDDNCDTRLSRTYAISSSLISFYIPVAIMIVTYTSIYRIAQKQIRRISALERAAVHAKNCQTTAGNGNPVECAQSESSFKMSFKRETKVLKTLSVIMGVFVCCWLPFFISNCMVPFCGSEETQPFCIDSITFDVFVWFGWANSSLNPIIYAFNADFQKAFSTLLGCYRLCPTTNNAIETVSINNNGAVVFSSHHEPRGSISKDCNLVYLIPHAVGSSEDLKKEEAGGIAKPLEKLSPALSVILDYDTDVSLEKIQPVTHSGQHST
T1 sequence (P61169 whole entry): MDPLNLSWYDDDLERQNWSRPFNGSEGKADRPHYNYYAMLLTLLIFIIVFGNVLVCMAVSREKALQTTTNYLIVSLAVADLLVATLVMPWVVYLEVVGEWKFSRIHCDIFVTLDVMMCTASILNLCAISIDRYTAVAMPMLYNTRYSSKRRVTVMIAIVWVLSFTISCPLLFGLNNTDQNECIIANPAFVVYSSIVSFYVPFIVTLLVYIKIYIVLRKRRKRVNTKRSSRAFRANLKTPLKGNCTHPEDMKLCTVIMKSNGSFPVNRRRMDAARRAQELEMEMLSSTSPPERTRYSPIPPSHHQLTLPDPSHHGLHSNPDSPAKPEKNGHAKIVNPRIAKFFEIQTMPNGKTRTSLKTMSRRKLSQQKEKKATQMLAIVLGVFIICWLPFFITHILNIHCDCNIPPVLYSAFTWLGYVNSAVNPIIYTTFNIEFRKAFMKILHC

With `Oc1cc2c(cc1Cl)CCNC2c1ccccc1` (racemic), the inhibition constant Ki is 3720 nM in assay [1], 743 nM in assay [2] and 141 nM in assay [4]. The Ratio in assay [3] was 35.4.

Turning to `CN1CCc2cc(Cl)c(O)cc2C1Cc1ccccc1` (racemic), in assay [3], the Ratio came to 5.39.

For the molecule `Oc1cc2c(cc1O)C1c3ccccc3CCN1CC2` (racemic), the results for the Ki in assay [5], in assay [2] and in assay [4] were above 5 µM, 2700 nM and 1380 nM, respectively.

Take `CN1CCc2cc(Br)c(O)cc2[C@@H]1c1ccccc1`: the inhibitory constant (Ki) in assay [1] is 1320 nM; in assay [5], 1.3 µM; in assay [2], 8.3 nM; in assay [4], 8.32 nM. Moreover, the Ratio in assay [3] worked out at 157.

Take `CN1Cc2ccccc2C2c3cc(O)c(Br)cc3CCC21` (racemic): the values for the Ki in assay [5], in assay [2] and in assay [4] were above 3 µM, 138 nM and 141 nM, respectively.

For `CN1CCc2cc(Br)c(O)cc2[C@H]1c1ccccc1`, the figures for the Ki in assay [5], in assay [2] and in assay [4] were above 5 µM, above 5000 nM and 8.32 nM, respectively.

Regarding `CCCN1CCc2cc(Cl)c(O)cc2C1c1ccccc1` (racemic), the inhibitory constant (Ki) is 1910 nM in assay [1], 179 nM in assay [2] and 178 nM in assay [4]. Further, the Ratio in assay [3] was 10.6.

Consider `CN1Cc2cc(Cl)c(O)cc2C(c2ccccc2)C1` (racemic), for which the Ratio in assay [3] was determined as 3. In assay [4], the Ki was 178 nM and 87.1 nM.

As to `CN1CCc2cc(O)ccc2[C@H]1c1ccccc1`, the inhibitory constant (Ki) in assay [5] was above 5 µM; in assay [2], above 5000 nM; in assay [4], above 10000 nM.

In the case of `CN1CCc2cc(Cl)c(O)cc2[C@@H]1c1ccccc1`, in assay [3], the Ratio was 206. For the same molecule, in assay [4], the affinity, expressed as Ki, was 9.12 nM and the “Log Ki” value is -8.04.

Consider `CN1CCc2ccc(O)cc2C1c1ccccc1` (racemic), for which the results for the Ki in assay [5], in assay [2] and in assay [4] were above 5 µM, above 5000 nM and above 10000 nM, respectively.

For the molecule `CN1CCc2cc(O)c(O)cc2C1c1ccccc1` (racemic), the inhibitory constant (Ki) was 295 nM in assay [1], 0.29 µM in assay [5], 370 nM in assay [2] and 186 nM in assay [4]. The Ratio in assay [3] was determined as 1.27.

`CN1CCc2cc(Cl)c(O)cc2[C@H]1c1ccccc1`: the Ki in assay [1] was 19500 nM; in assay [4], 6.61 nM. In addition, the Ratio in assay [3] came to 43.4.

With `Oc1cc2c(cc1Cl)CNCC2c1ccccc1` (racemic), the Ratio in assay [3] is 6.4. Also, the Ki in assay [4] was 282 nM.

Turning to `Oc1cc2c(cc1Cl)CCN1CCc3ccccc3C21` (racemic), the results for the inhibitory constant (Ki) in assay [5], in assay [2] and in assay [4] were above 5 µM, 830 nM and 417 nM, respectively.
